We go through 16 compounds from PMC3313684 (Journal of Natural Products, 2012).

Test [1] concerns Neisseria gonorrhoeae. The test is described as follows: Antimicrobial susceptibility, Neisseria gonorrhoeae. It is filed as cell-based. To be noted: for MIC: Neisseria gonorrhoeae, read-out: MIC Neisseria gonorrhoeae; for MIC Neisseria gonorrhoeae: broth microdilution. The procedure, abridged: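 Neisseria gonorrhoeae ATCC 49226 tested by broth microdilution following standard bacterial dilution guidelines. MIC taken as the lowest concentration inhibiting all visible growth (optically clear). Assays repeated on separate days.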

The test system of test [2] is Micrococcus luteus. To be noted: previously shown; cited from earlier work.
The subject of test [3] is Neisseria gonorrhoeae. To be noted: previously shown; cited from earlier work.
The test system of another test is KAT-4 cells. The test is described as follows: Anaplastic thyroid carcinoma cell line inhibition, KAT-4. It is filed as cell-based, human. To be noted: for GI50: Homo sapiens, KAT-4, read-out: KAT-4 GI50. The procedure, abridged: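 Growth inhibition by the NCI sulforhodamine B method. Cells were plated in RPMI1640 with 5% fetal bovine serum and grown 24 h. Serial dilutions of test compound were then added for 48 h. Plates were fixed with trichloroacetic acid, stained with sulforhodamine B and read by plate reader. GI50 is the concentration giving a 50% drop in net protein increase, calculated from optical density data.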

For a further test, the system named is SW1736 cells. In words: Anaplastic thyroid carcinoma cell line inhibition, SW1736. It is filed as cell-based, human.
Test [4] concerns human umbilical vein endothelial cells (HUVEC). The test is described as follows: HUVEC Matrigel cord formation assay. It is filed as cell-based. Particulars: 0.001 μg/mL, 24 h.
The next test deals with tubulin. The test is described as follows: Inhibition of [3H]colchicine binding to tubulin. To be noted: 10 μM compound, 1.0 μM tubulin, 5.0 μM [3H]colchicine.
Test [5] deals with Micrococcus luteus. In words: Antimicrobial susceptibility, Micrococcus luteus. The test is classed as cell-based. To be noted: read-out: MIC Micrococcus luteus. A digest of the protocol: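 Broth microdilution susceptibility to an established standard for aerobic bacteria, strain Presque Isle 456. Test compound was reconstituted in a small volume of sterile DMSO and diluted in medium just before the assay. MIC was the lowest concentration that stopped all visible growth (optically clear). Assays were repeated on separate days.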

Values after ≈ are worked out from the molar mass of the structure shown. Read-outs that look alike come from different tables or passages of the source. Some results are limits rather than exact numbers.

Usually MIC stands for the lowest concentration found to suppress growth. With `COc1ccc(/C=C\c2cc(I)c(OC)c(I)c2)cc1OP(=O)([O-])[O-].[Na+].[Na+]` [12b, Sodium 3,5-Diiodo-4,4′-dimethoxy-Z-stilbene 3′-O-phosphate], the MIC in the test with Neisseria gonorrhoeae [1] lay within 32 to 64 µg/mL.
With “Piperdine 3,5-Diiodo-4,4′-dimethoxy-Z-stilbene 3′-O-phosphate [12e]”, the “MIC Neisseria gonorrhoeae” value in the test on Neisseria gonorrhoeae [1] is less than 0.5 µg/mL.
For “Tryptophan-OMe 3,5-Diiodo-4,4′-dimethoxy-Z-stilbene 3′-O-phosphate [12g]”, in the test on Neisseria gonorrhoeae [1], the “MIC Neisseria gonorrhoeae” value was less than 0.5 µg/mL.
Still for that read-out and setting: to “Tris 3-Iodo-4,4′,5-trimethoxy-Z-stilbene 3′-O-phosphate [11h]” belongs 32 to 64 µg/mL.
As for `COc1ccc(/C=C\c2cc(OC)c(OC)c(OC)c2)cc1OP(=O)([O-])[O-].[Na+].[Na+]` [1b, fosbretabulin], in the test on Micrococcus luteus [2], the “MIC Micrococcus luteus” value was 25-100 μg/disk. Besides, the “MIC Neisseria gonorrhoeae” value in the test on Neisseria gonorrhoeae [3] is reported as 25-100 μg/disk.
The GI50 is the concentration that inhibits growth by half. In the case of `COc1ccc(/C=C\c2cc(I)c(OC)c(I)c2)cc1O` [9c, 3,5-Diiodo-4,4′-dimethoxy-3′-hydroxy-Z-stilbene], the concentration for 50% growth inhibition (GI50) with KAT-4 cells was in the range of 0.039 to 0.063 µg/mL (≈ 0.0768 to 0.124 µM). Besides, the “times less active against the SW1736 line than against KAT-4” value in the test with SW1736 cells stood at 100 ×. The “cord lengths and junction numbers” value in test [4] is “markedly reduced”. Also, the “inhibition of colchicine binding to tubulin, % inhibition ± SD” value with tubulin is given as 100 ± 0.3%. For the same compound, in the test on Micrococcus luteus [5], the MIC lay in the range of 4 to 16 µg/mL (≈ 7.87 to 31.5 µM).
Turning to “Morpholine 3-Iodo-4,4′,5-trimethoxy-Z-stilbene 3′-O-phosphate [11d]”, the “MIC Neisseria gonorrhoeae” value in the test with Neisseria gonorrhoeae [1] was 16 to 32 µg/mL.
Take `COc1ccc(/C=C\c2cc(I)c(OC)c(I)c2)cc1OP(=O)([O-])[O-].[Li+].[Li+]` [12c, Lithium 3,5-Diiodo-4,4′-dimethoxy-Z-stilbene 3′-O-phosphate]: the MIC in the test on Neisseria gonorrhoeae [1] lay in the range of 0.5 to 2 µg/mL.
Consider `C1COCCN1.COc1ccc(/C=C\c2cc(I)c(OC)c(I)c2)cc1OP(=O)(O)O` [12d, Morpholine 3,5-Diiodo-4,4′-dimethoxy-Z-stilbene 3′-O-phosphate], for which the “MIC Neisseria gonorrhoeae” value in the test with Neisseria gonorrhoeae [1] is less than 0.5 µg/mL.
Regarding `COc1ccc(/C=C\c2cc(OC)c(OC)c(OC)c2)cc1O` [1a, combretastatin A-4], the “MIC Micrococcus luteus” value in the test on Micrococcus luteus [2] is 25-100 μg/disk. For the same compound, the “MIC Neisseria gonorrhoeae” value in the test on Neisseria gonorrhoeae [3] is listed as 25-100 μg/disk.
With “Tryptophan-OMe 3-Iodo-4,4′,5-trimethoxy-Z-stilbene 3′-O-phosphate [11g]”, the “MIC Neisseria gonorrhoeae” value in the test with Neisseria gonorrhoeae [1] lay within 4 to 8 µg/mL.
For `COc1ccc(/C=C\c2cc(I)c(OC)c(OC)c2)cc1O` [9a, 3-Iodo-4,4′,5-trimethoxy-3′-hydroxy-Z-stilbene], the “times less active against the SW1736 line than against KAT-4” value in the test on SW1736 cells was 100 ×. In addition, the “cord lengths and junction numbers” value in test [4] is “markedly reduced”. Also, in the test with tubulin, the “inhibition of colchicine binding to tubulin, % inhibition ± SD” value was determined as 100 ± 0.8%. Moreover, the MIC in the test with Micrococcus luteus [5] fell in the range of 2 to 4 µg/mL (≈ 4.85 to 9.7 µM).
Consider `COc1ccc(/C=C\c2cc(I)c(OC)c(I)c2)cc1OP(=O)([O-])[O-].[K+].[K+]` [12a, Potassium 3,5-Diiodo-4,4′dimethoxy-Z-stilbene 3′-O-phosphate], for which the GI50 with KAT-4 cells is 0.38 to 0.44 µg/mL. Moreover, the “times less inhibitory than the phenols 9a and 9c” value with KAT-4 cells (KAT-4) is 10 ×. In addition, the MIC in the test with Neisseria gonorrhoeae [1] fell in the range of 0.5 to 4 µg/mL.
In the case of `COc1ccc(/C=C\c2cc(I)c(OC)c(OC)c2)cc1OP(=O)([O-])[O-].[K+].[K+]` [11a, Potassium 3-Iodo-4,4′,5-trimethoxy-Z-stilbene 3′-O-phosphate], the GI50 in the test on KAT-4 cells lay within 0.37 to 0.43 µg/mL.
“Tris 3,5-Diiodo-4,4′dimethoxy-Z-stilbene 3′-O-phosphate [12h]”: the “MIC Neisseria gonorrhoeae” value in the test with Neisseria gonorrhoeae [1] was less than 0.5 to 2 µg/mL.
Same read-out and setting: as for “Glycine-OMe 3,5-Diiodo-4,4′-dimethoxy-Z-stilbene 3′-O-phosphate [12f]”, the figure is less than 0.5 to 1 µg/mL.
